Data on three molecules can be found in PMC7729387 (Journal of Antimicrobial Chemotherapy, 2020).

In brackets after ≈: the same amount, converted by molar mass. Like-named read-outs stand apart in the source and are kept apart here. Some results are limits rather than exact numbers.

The test system of data set [1] is A/WSN/33 (H1N1) strain. Nature of the data set: PK/PD analysis, sigmoid Emax model. In kind it is in vivo, influenza A(H1N1) virus (BALB/c mice). Particulars: for E max (estimate) / E 0 (estimate): y = virus titre (log10 TCID50/mL). Summed up: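 A/WSN/33-infected BALB/c mice were dosed subcutaneously from day 5 at 0.0625–8 mg/kg q24h, q12h or q6h for 1 day, five per group, in Tween 80/copolymer carbonate vehicle at pH ~9. Lung titres were read 24 h later by MDCK TCID50. PK parameters came from mean plasma levels after single 0.125–8 mg/kg doses, scaled for 0.0625–4 mg/kg. A sigmoid Emax model was fitted to individual-mouse titres and judged by adjusted R².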

Data set [2] is described as follows: PK of baloxavir acid after oral baloxavir marboxil in A/WSN/33-infected mice. In kind it is in vivo, BALB/c mice. The procedure, abridged: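 A/WSN/33-infected BALB/c mice each received a single oral dose of the prodrug at 0.5, 1.5, 5, 15 or 50 mg/kg. Blood was taken at 0.5–12 h, three mice per dose per timepoint. Plasma active acid and prodrug were measured by LC-MS/MS.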

The conditions of data set [3]: humans; single-dose oral baloxavir marboxil; cited from earlier work.
The test system of data set [4] is A/WSN/33 (H1N1) strain. In kind it is in vivo, influenza A(H1N1) virus (BALB/c mice).
The nature of data set [5]: PK of baloxavir acid after subcutaneous baloxavir acid in A/WSN/33-infected mice. In kind it is in vivo, BALB/c mice. The conditions noted are these: sc baloxavir acid 0.125, 0.5, 2 and 8 mg/kg.
Data set [6] concerns type A and type B virus strains. Particulars: cited from earlier work.
The test system is the same in data set [7]. The conditions noted are these: plaque-reduction assay; cited from earlier work. For orientation: In a plaque reduction assay, fewer plaques than in the control indicate reduced infectivity or spread.
Data set [8] has as its system A/WSN/33 (H1N1) strain. Put plainly: PK/PD analysis, linear model. The conditions noted are these: y = virus titre (log10 TCID50/mL). In kind it is in vivo, influenza A(H1N1) virus (BALB/c mice).
Data set [9] has as its system A/Osaka/129/2009 (H1N1pdm09). Further details: species or system influenza A(H1N1)pdm09 virus (BALB/c mice). The conditions noted are these: mouse, in vivo, po, 5 mg/kg.
Data set [10] has as its system influenza A virus. Particulars: 10 mg/kg, q24h daily, nude mice; cited from earlier work.
The subject of data set [11] is influenza virus. Particulars: cited from earlier work.
For data set [12], the system named is B/Hong Kong/5/72. In kind it is in vivo, influenza type B virus (BALB/c mice). Particulars: oral 15 mg/kg twice daily.
Data set [13] concerns A/Hong Kong/8/68 (H3N2). In kind it is in vivo, influenza A(H3N2) virus (BALB/c mice). Particulars: oral 15 mg/kg twice daily.
Where [14] appears, read: BXA in plasma, oral BXM 0.5 mg/kg.
Where [15] appears, read: BXA in plasma, oral BXM 1.5 mg/kg.
The mark [16] stands for this setting: BXA in plasma, oral BXM 5 mg/kg.
The mark [17] stands for this setting: BXA in plasma, oral BXM 15 mg/kg.
The mark [18] stands for this setting: BXA in plasma, oral BXM 50 mg/kg.
[19] abbreviates: […], 24 h after initial dosing, 15 mg/kg.
Where [20] appears, read: 24 h after single-dose oral treatment, patients with uncomplicated influenza, ref Phase 3 baloxavir marboxil studies.

For the molecule `O=C1c2c(O)c(=O)ccn2N([C@@H]2c3ccccc3SCc3c2ccc(F)c3F)[C@@H]2COCCN12` [baloxavir acid], the “E max (estimate)” value in data set [1] (x = AUC0–24 (ng·h/mL)) was 1.091; in [1] (x = C 24 (ng/mL)), 1.499; in data set [1] (x = C max (ng/mL)), 1.022; in data set [1] (x = C τ (ng/mL)), 1.554; in data set [1] (x = T >50 (h)) it was 1.913. For the same molecule, the “EC50 (estimate)” value in [1] (x = C 24) is listed as 4.767 ng/mL (≈ 9.86 nM); in data set [1] (x = C max), 42.528 ng/mL (≈ 88 nM); in data set [1] (x = C τ) it was 4.108 ng/mL (≈ 8.5 nM). In addition, the “E 0 (estimate)” value in data set [1] (x = C 24 (ng/mL)) is given as 3.928; in data set [1] (x = C max (ng/mL)) it was 3.806; in data set [1] (x = C τ (ng/mL)), 3.958; in data set [1] (x = T >50 (h)), 3.588; in data set [8] (x = T >2 (h)) it was 5.141; in data set [8] (x = T >10 (h)), 4.095. In addition, the “E 0 (estimate)” value in data set [8] (x = T >50 (h)) was 3.569. In addition, in [2] (BXA in plasma after oral baloxavir marboxil 0.5–50 mg/kg), the “plasma exposure versus dose” value is recorded as “increased dose proportionally up to 15 mg/kg”. Further, the “AUC0–12” value is recorded as 22.0 ng·h/mL in [2] (setting [14]); 62.6 ng·h/mL in [2] (setting [15]); 242 ng·h/mL in data set [2] (setting [16]); 648 ng·h/mL in [2] (setting [17]); 1580 ng·h/mL in data set [2] (setting [18]). The “AUC0–∞” value in [2] (setting [14]) is 22.7 ng·h/mL; in [2] (setting [15]), 66.1 ng·h/mL; in data set [2] (setting [16]), 252 ng·h/mL; in [2] (setting [17]) it was 670 ng·h/mL; in [2] (setting [18]), 1690 ng·h/mL. For the same molecule, the C max in data set [2] (setting [14]) was 5.05 ng/mL; in data set [2] (setting [15]), 14.3 ng/mL; in data set [2] (setting [16]) it was 45.7 ng/mL; in data set [2] (setting [17]) it was 175 ng/mL; in data set [2] (setting [18]), 284 ng/mL. The T max in data set [2] (setting [14]) worked out at 1.00 h; in data set [2] (setting [15]), 1.00 h; in data set [2] (setting [16]), 0.500 h; in data set [2] (setting [17]), 0.500 h; in data set [2] (setting [18]), 2.00 h. In addition, the “t ½,z” value was 2.24 h in data set [2] (BXA in plasma, oral BXM 0.5 mg/kg, t½,4–10 h); 2.56 h in [2] (BXA in plasma, oral BXM 1.5 mg/kg, t½,6–12 h); 2.45 h in [2] (BXA in plasma, oral BXM 5 mg/kg, t½,6–12 h); 2.26 h in data set [2] (BXA in plasma, oral BXM 15 mg/kg, t½,6–12 h); 3.14 h in [2] (BXA in plasma, oral BXM 50 mg/kg, t½,6–12 h). Besides, the “t½,z (half-life in mouse plasma)” value in data set [2] (BXA in plasma, oral baloxavir marboxil 0.5–50 mg/kg, range over doses) lay within 2.24 to 3.14 h. Also, the “half-life in plasma compared with that in mice” value in data set [3] is over 10 fold. For the same molecule, the “virus titres versus vehicle or oseltamivir phosphate 5 eq mg/kg, q12h” value in [4] ([…], 24 h post-treatment initiation, all groups) is “numerically lower”. Also, the “plasma concentration versus dose” value in data set [5] was “increased dose proportionally from 0.125 to 8 mg/kg”. The “inhibitory values, type A more potent than type B virus strains” value is reported as 4- to 5 fold in [6] and 6- to 12 fold in [7].
On to `COC(=O)OCOc1c2n(ccc1=O)N([C@@H]1c3ccccc3SCc3c1ccc(F)c3F)[C@@H]1COCCN1C2=O` [baloxavir marboxil], for which the “virus titre reduction in mice infected with the H1N1pdm09 strain” value in data set [9] is at least 100 fold. Besides, in [2] (after oral baloxavir marboxil, data not shown), the “baloxavir marboxil in plasma” value is on record as “undetectable in almost all infected mice”. Besides, the “clearance of virus from the respiratory organs” value in data set [10] is “did not clear the virus from the respiratory organs”. Further, in data set [4] (setting [19]), the “virus titres declined compared with oseltamivir phosphate 5 or 50 eq mg/kg, q12h” value is on record as 2 log10 TCID50/mL and the “virus titres declined compared with vehicle” value is recorded as over 3 log10 TCID50/mL. In data set [4] (mouse, in vivo, po, 1.5 mg/kg), the “virus titres compared with the clinically equivalent or higher dose of oseltamivir phosphate” value is listed as “significantly reduced virus titres”. Also, the “Lung virus titres versus each NAI or favipiravir” value in data set [4] (mouse, in vivo, po, 5 mg/kg) is “significantly lower”. In addition, in data set [4] (oral 15 mg/kg twice daily), the “decrease in virus titre compared with oseltamivir phosphate at 5 eq mg/kg” value (shortened to “decrease in virus titre”) is listed as 2.64 log10 TCID50/mL. Besides, in data set [11] (setting [20]), the “greater viral load reduction than after oseltamivir phosphate” value was 2.0 log10 TCID50/mL and the “greater viral load reduction than after placebo” value is listed as 3.5 log10 TCID50/mL. The Symptom resolution entry in data set [11] (type A virus infections) is “faster with baloxavir marboxil than placebo, but not oseltamivir phosphate”. In [12], the “decrease in virus titre” value is listed as 0.97 log10 TCID50/mL. Also, the “decrease in virus titre” value in data set [13] is on record as 2.16 log10 TCID50/mL.
As for `CCOC(=O)C1=C[C@@H](OC(CC)CC)[C@H](NC(C)=O)[C@@H](N)C1` [oseltamivir phosphate, reference compound], the “reduction in virus titres compared with vehicle” value in data set [4] (mouse, in vivo) is 0.5–1 log10.
